Columns and labels:
[1] = target: T1, C-C chemokine receptor type 3 (Homo sapiens, UniProt P51677); assay: Displacement of [125I]eotaxin from human CCR3 expressed in CHO cells; assay type: cell-based
T1 sequence (P51677 whole entry): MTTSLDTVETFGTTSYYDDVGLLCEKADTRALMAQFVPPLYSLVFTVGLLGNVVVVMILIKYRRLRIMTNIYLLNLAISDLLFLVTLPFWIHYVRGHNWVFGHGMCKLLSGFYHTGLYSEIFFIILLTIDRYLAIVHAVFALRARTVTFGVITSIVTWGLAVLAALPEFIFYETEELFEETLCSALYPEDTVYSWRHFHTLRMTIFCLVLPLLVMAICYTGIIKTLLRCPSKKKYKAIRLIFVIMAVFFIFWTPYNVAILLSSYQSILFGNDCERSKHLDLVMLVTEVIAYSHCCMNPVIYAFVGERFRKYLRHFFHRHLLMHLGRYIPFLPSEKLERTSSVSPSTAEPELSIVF
In short: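 Binding of 0.15 nM [125I]eotaxin to CHO cells expressing human CCR3. Data are a single determination, mean ± SD (n = 2), or mean ± SEM (n indicated). ">" means less than 50% response at the stated concentration.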

[2] = target: T2, C-C chemokine receptor type 1 (Homo sapiens) (UniProt P32246); assay: Inhibition of CCR1 at 10 uM
T2 sequence (whole entry): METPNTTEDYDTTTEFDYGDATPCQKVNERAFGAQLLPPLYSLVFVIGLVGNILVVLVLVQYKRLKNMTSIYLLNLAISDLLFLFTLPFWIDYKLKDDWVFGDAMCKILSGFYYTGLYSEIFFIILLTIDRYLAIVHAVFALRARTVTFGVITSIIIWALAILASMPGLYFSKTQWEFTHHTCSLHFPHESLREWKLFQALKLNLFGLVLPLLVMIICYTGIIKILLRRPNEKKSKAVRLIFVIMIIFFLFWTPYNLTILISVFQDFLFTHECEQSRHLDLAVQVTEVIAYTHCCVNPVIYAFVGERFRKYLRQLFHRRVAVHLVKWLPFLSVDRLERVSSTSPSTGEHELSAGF

[3] = target: T3, C-C chemokine receptor type 2 (Homo sapiens, UniProt P41597); assay: Displacement of [125]MCP1 from CCR2 in human PBMCs
In short: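 Competition binding with 0.3 nM [125I]MCP-1 on human peripheral blood mononuclear cells at 23 °C. IC50 given as mean ± SD (n = 2) or mean ± SEM (n > 2). Single determinations are listed with n = 1.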
Target sequence in this assay (P41597 whole entry): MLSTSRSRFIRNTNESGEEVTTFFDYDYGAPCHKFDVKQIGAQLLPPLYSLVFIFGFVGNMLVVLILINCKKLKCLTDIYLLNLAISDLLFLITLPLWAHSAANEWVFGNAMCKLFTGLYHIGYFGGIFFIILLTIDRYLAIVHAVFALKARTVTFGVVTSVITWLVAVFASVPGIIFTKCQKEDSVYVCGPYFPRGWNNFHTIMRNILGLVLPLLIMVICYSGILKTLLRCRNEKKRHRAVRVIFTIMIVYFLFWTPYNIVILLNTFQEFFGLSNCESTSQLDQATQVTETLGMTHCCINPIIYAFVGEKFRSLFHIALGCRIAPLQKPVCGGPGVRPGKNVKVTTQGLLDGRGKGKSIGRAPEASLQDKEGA

[4] = target: T3, C-C chemokine receptor type 2; assay: Antagonist activity at CCR2 in THP1 cells assessed as inhibition of MCP1-induced Ca2+ flux; assay type: functional, cell-based, THP-1
Target sequence in this assay (P41597 whole entry): as above

[5] = target: T3, C-C chemokine receptor type 2; assay: Displacement of [125]MCP1 from CCR2 in human PBMCs at 10 uM
In short: (§1)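 Human PBMCs were incubated with 0.3 nM [125I]MCP-1 at 23 °C. Percent inhibition of binding was measured at one fixed inhibitor concentration, n = 1.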
Target sequence in this assay (P41597 whole entry, looked up): as the sequence (P41597 whole entry) above

[6] = target: Mu-type opioid receptor (Homo sapiens) (UniProt P35372); assay: Inhibition of opiate mu receptor at 10 uM
[7] = target: Sigma non-opioid intracellular receptor 1 (Homo sapiens) (UniProt Q99720); assay: Inhibition of sigma 1 receptor at 10 uM
[8] = target: C-C chemokine receptor type 5 (Homo sapiens) (UniProt P51681); assay: Inhibition of CCR5 receptor at 10 uM
[9] = species on record: Homo sapiens; assay: Inhibition of sodium channel at 10 uM
[10] = target: Histamine H2 receptor (Homo sapiens) (UniProt P25021); assay: Inhibition of histamine H2 receptor at 10 uM
[11] = target: L-type calcium channel (Homo sapiens, UniProt O60840+Q01668+Q13698+Q13936); assay: Inhibition of L-type calcium channel at 10 uM
[12] = target: T3, C-C chemokine receptor type 2; assay: Displacement of [125]MCP1 from CCR2 in human PBMCs at 1 uM; in short: as §1
Target sequence in this assay (P41597 whole entry, looked up): as the sequence (P41597 whole entry) above

Histamine H2 receptor (Homo sapiens), sequence (P25021 whole entry): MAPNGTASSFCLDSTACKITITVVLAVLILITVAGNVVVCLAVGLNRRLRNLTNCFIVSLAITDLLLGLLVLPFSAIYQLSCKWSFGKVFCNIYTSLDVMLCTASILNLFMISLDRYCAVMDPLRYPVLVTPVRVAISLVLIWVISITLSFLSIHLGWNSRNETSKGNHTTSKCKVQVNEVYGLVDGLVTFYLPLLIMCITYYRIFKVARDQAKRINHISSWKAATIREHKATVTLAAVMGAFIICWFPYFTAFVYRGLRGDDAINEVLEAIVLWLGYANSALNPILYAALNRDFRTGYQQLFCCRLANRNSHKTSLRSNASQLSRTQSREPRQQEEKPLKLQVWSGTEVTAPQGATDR
Sigma non-opioid intracellular receptor 1 (Homo sapiens), sequence (Q99720 whole entry): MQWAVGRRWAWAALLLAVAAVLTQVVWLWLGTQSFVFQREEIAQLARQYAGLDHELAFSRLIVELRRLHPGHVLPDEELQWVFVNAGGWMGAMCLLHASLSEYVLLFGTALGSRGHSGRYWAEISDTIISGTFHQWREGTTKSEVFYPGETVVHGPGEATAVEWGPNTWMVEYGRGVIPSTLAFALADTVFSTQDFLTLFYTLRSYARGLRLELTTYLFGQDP
C-C chemokine receptor type 5 (Homo sapiens), sequence (P51681 whole entry, looked up): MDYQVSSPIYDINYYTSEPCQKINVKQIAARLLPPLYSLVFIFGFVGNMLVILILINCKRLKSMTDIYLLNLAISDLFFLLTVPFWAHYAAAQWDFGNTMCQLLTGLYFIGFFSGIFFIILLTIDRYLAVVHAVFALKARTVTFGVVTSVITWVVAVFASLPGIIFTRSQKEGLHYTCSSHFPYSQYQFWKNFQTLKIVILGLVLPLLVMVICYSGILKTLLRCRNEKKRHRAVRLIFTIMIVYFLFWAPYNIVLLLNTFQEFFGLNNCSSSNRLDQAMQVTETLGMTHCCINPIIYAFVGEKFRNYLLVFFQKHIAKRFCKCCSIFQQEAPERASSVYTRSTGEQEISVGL
Mu-type opioid receptor (Homo sapiens), sequence (P35372 whole entry): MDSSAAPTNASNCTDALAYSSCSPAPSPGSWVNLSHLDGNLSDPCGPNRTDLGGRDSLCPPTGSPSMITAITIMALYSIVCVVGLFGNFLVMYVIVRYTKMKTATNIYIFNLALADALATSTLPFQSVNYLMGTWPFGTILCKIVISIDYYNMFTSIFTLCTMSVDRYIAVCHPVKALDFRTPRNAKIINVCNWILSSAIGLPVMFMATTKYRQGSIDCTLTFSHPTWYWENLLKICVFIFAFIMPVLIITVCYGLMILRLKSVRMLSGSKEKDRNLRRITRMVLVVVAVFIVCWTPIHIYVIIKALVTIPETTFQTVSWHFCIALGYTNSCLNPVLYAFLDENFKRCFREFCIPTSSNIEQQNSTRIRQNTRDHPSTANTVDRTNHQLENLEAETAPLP

SMILES | inhibition [2] | IC50 [3] | also measured
Cc1ccc(CNC[C@H](NC(=O)CNC(=O)c2cc(N)cc(C(F)(F)F)c2)C(=O)NC(C)(C)C)c(C)c1 | < 30% | 23 nM | IC50 [1]: > 10000 nM; IC50 [4]: 52 nM
Cc1ccc(CNC[C@H](NC(=O)CNC(=O)c2cc(C(F)(F)F)ccc2NCc2ccccc2)C(=O)NC(C)(C)C)c(C)c1 | < 30% | 19 nM | IC50 [1]: > 10000 nM; IC50 [4]: 57 nM
Cc1ccc(CNC[C@H](NC(=O)[C@H](C)NC(=O)c2cccc(C(F)(F)F)c2)C(N)=O)c(C)c1 | < 30% |  | Activity [5]: 9%
Cc1ccc(CNC[C@H](NC(=O)CNC(=O)c2cccc(C(F)(F)F)c2)C(N)=O)c(C)c1 | < 30% | 66 nM | IC50 [1]: > 10000 nM; IC50 [4]: 69 nM
Cc1ccc(CNC[C@H](C)NC(=O)CNC(=O)c2cccc(C(F)(F)F)c2)c(C)c1 | < 30% |  | Activity [5]: 35%
Cc1ccc(CNC[C@H](NC(=O)CNC(=O)c2cc(C(F)(F)F)ccc2N)C(=O)NC(C)(C)C)c(C)c1 | < 30% | 11 nM | IC50 [1]: 750 nM; inhibition [6]: > 70%; inhibition [7]: > 70%; inhibition [8]: > 70%; inhibition [9]: > 70%; inhibition [10]: > 70%; inhibition at 10 µM [11]: > 70%; IC50 [4]: 8 nM
Cc1ccc(CNC[C@H](NC(=O)CNC(=O)c2cc(C(F)(F)F)ccc2NC(=O)NC(C)C)C(=O)NC(C)(C)C)c(C)c1 | < 30% | 15 nM | IC50 [1]: 10000 nM; IC50 [4]: 58 nM
CCNC(=O)[C@@H](NC(=O)CNC(=O)c1cccc(C(F)(F)F)c1)[C@H](C)NCc1ccc(C)cc1C | < 30% |  | Activity [5]: 2%
CC(C)(C)NC(=O)[C@H](CNCc1ccc(-c2ccccc2)cc1)NC(=O)CNC(=O)c1cccc(C(F)(F)F)c1 | < 30% |  | Activity [12]: 30%
Cc1ccc(CNC[C@H](NC(=O)CNC(=O)c2cccc(C(F)(F)F)c2)C(=O)NC(C)(C)C)cc1F | < 30% |  | Activity [12]: 27%
Cc1ccc(CNC[C@H](NC(=O)[C@@H](C)NC(=O)c2cccc(C(F)(F)F)c2)C(N)=O)c(C)c1 | < 30% |  | Activity [5]: 40%
CCNc1ccc(C(F)(F)F)cc1C(=O)NCC(=O)N[C@@H](CNCc1ccc(C)cc1C)C(=O)NC(C)(C)C | < 30% | 13 nM | IC50 [1]: > 10000 nM; IC50 [4]: 84 nM
COC(=O)c1ccc(CNC[C@H](NC(=O)CNC(=O)c2cccc(C(F)(F)F)c2)C(=O)NC(C)(C)C)cc1 | < 30% |  | Activity [12]: 20%
Cc1ccc(CNC[C@@H](NC(=O)CNC(=O)c2cccc(C(F)(F)F)c2)C(C)C)c(C)c1 | < 30% |  | Activity [5]: 20%
CCNc1cc(C(=O)NCC(=O)N[C@@H](CNCc2ccc(C)cc2C)C(=O)NC(C)(C)C)cc(C(F)(F)F)c1 | < 30% | 19 nM | IC50 [1]: > 10000 nM; IC50 [4]: 58 nM
Cc1ccc(CNC[C@H](NC(=O)CNC(=O)c2cc(NC(=O)C3CCCCC3)cc(C(F)(F)F)c2)C(=O)NC(C)(C)C)c(C)c1 | < 30% |  | Activity [12]: 25%
Cc1ccc(CNC[C@H](NC(=O)CNC(=O)c2cccc(C(F)(F)F)c2)C(=O)NC(C)(C)C)c(C)c1 | < 30% | 48 nM | IC50 [1]: > 10000 nM; IC50 [4]: 52 nM
CNC(=O)[C@H](CNCc1ccc(C)cc1C)NC(=O)CNC(=O)c1cccc(C(F)(F)F)c1 | < 30% | 230 nM | 
Cc1cc(N(C)C)ccc1CNC[C@H](NC(=O)CNC(=O)c1cccc(C(F)(F)F)c1)C(=O)NC(C)(C)C | < 30% | 36 nM | 
Cc1ccc(CNC[C@@H](NC(=O)CNC(=O)c2cccc(C(F)(F)F)c2)C(=O)O)c(C)c1 | < 30% |  | Activity [5]: 31%
Cc1ccc(CNC[C@H](NC(=O)CNC(=O)c2cc(NCc3ccccc3)cc(C(F)(F)F)c2)C(=O)NC(C)(C)C)c(C)c1 | < 30% | 110 nM | 
Cc1ccc(CNC[C@H](NC(=O)CNC(=O)c2cccc(C(F)(F)F)c2)C(=O)NC(C)C)c(C)c1 | < 30% | 170 nM | 
Cc1ccc(CNCC[C@H](NC(=O)CNC(=O)c2cccc(C(F)(F)F)c2)C(N)=O)c(C)c1 | < 30% | 3000 nM | 
Cc1ccc(CN(C)C[C@H](NC(=O)CNC(=O)c2cccc(C(F)(F)F)c2)C(=O)NC(C)(C)C)c(C)c1 | < 30% |  | Activity [12]: 12%
COc1ccc(CNC[C@H](NC(=O)CNC(=O)c2cccc(C(F)(F)F)c2)C(=O)NC(C)(C)C)c(OC)c1 | < 30% |  | Activity [12]: 37%
CCNC(=O)[C@H](CNCc1ccc(C)cc1C)NC(=O)CCC(=O)c1cccc(C(F)(F)F)c1 | < 30% |  | Activity [5]: 7%
CCc1ccc(CNC[C@H](NC(=O)CNC(=O)c2cccc(C(F)(F)F)c2)C(=O)NC(C)(C)C)c(C)c1 | < 30% | 36 nM | 
